From ChEMBL document CHEMBL4813970, “Design, synthesis and evaluation of novel dimethylamino chalcone-O-alkylamines derivatives as potential multifunctional agents against Alzheimer's disease” (Eur J Med Chem, 2021) come the findings set out here.

Test [1] has as its target T1, Amyloid-beta precursor protein (Homo sapiens, UniProt P05067). The test can be described thus: Inhibition of self-induced amyloid beta (1 to 42) (unknown origin) aggregation by T-fluorescence assay relative to control. The following applies: read-out: IC50. In a few lines:
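IC50 by ThT fluorescence (excitation 446 nm, emission 490 nm). Computed only where inhibition of self-induced Aβ1-42 aggregation at 25 μM exceeded 90%. Triplicate; mean of three independent experiments.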

In test [2] the target is T1, Amyloid-beta precursor protein. The test can be described thus: Inhibition of self-induced amyloid beta (1 to 42) (unknown origin) assessed as reduction in fibril formation incubated for 24 hrs by transmission electron microscopy. Summed up: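 Aβ1-42 at 25 μM incubated 24 h with or without compound at 25 μM. Samples imaged by transmission electron microscopy.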
For the next test, the target named is Acetylcholinesterase (Electrophorus electricus, UniProt O42275). The test can be described thus: Mixed type inhibition of electric eel AChE by reciprocal Lineweaver-Burk plot analysis.
Acetylcholinesterase, sequence (O42275 whole entry): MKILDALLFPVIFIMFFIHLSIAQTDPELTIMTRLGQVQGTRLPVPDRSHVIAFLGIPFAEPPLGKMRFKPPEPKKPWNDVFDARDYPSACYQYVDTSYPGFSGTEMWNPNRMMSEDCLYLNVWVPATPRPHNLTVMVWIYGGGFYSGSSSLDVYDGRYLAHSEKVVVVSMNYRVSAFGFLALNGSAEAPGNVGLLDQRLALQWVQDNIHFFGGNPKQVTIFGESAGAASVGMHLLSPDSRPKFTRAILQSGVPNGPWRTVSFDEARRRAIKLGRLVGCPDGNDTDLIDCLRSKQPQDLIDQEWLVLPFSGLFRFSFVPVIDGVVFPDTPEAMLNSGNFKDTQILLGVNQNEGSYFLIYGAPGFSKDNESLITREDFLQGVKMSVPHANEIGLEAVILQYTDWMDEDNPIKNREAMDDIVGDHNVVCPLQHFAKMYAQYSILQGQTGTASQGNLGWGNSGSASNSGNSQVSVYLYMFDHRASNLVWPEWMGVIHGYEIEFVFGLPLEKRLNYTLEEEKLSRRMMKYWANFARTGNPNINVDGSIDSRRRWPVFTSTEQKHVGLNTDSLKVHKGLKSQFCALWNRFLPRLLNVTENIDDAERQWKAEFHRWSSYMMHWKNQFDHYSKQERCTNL
Test [3] is described as follows: Metal chelating activity assessed as compound-Cu2+ complex formation by measuring maximum absorption wavelength shifted from 444 nm to 460 nm by UV-Visible spectrophotometry. Summed up:
(§1)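 UV-vis spectra recorded from 200 to 600 nm on a multimode reader. Metals tested as CuCl2, FeSO4, ZnCl2 and AlCl3.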

Test [4] in a line: Metal chelating activity assessed as compound Fe2+ complex formation by UV-Visible spectrophotometry. Summed up:
as §1

The nature of test [5]: Metal chelating activity assessed as compound Zn2+ complex formation by UV-Visible spectrophotometry. Summed up:
as §1

In test [6] the target is T1, Amyloid-beta precursor protein. The test can be described thus: Disaggregation of Cu2+ induced amyloid beta (1 to 42 residues) (unknown origin) aggregation at 25 uM by thioflavin-T fluorescence method relative to control.
The subject of test [7] is PC-12. The test can be described thus: Cytotoxicity against rat PC12 cells assessed as cell viability by MTT assay relative to control. It counts as functional.
Test [8] deals with PC-12. The test can be described thus: Neuroprotective activity against H2O2-induced cytotoxicity in rat PC12 cells assessed as increase in cell viability by MTT assay. It counts as functional, cell-based. In a few lines:
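PC12 cells exposed to 100 μM H2O2, with or without compound. Viability read by MTT reduction relative to control. Trolox 100 μM is the reference.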
(Formazan colour is commonly taken as a measure of viable cells.)

For test [9], the system named is PC-12. In words: Neuroprotective activity against H2O2-induced cytotoxicity in rat PC12 cells assessed as increase in cell viability by LDH assay. It counts as functional, cell-based. In a few lines:
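PC12 cells exposed to H2O2, with or without compound. Membrane damage read as LDH release into the supernatant. Trolox is the reference.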

The next test concerns Mus musculus. The test can be described thus: Antialzheimer activity in scopolamine-induced po dosed KM mouse model of memory impairment assessed as increase in latency time treated for 7 days followed by training trial at 1 hr post dose and subsequent scopolamine challenge at 30 mins post training trial and measured post last dose by step-down passive avoidance test. It counts as functional, organism-based. The following applies: dose 2.3-20.4 mg/kg, time 7.0 day. In a few lines:
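Mice orally dosed at 2.3, 6.8 and 20.4 mg/kg, with donepezil 5.0 mg/kg p.o. as positive control, 1 h before training trial. Scopolamine 3 mg/kg i.p. given 30 min later. Training trial uses a 0.5 mA, 2 s foot shock on stepping down from the block. Step-down latency is measured as the test trial 24 h after training. n = 10 per group.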

Molecules are shown by their SMILES. Activity calls are given as the source filed them. The rule behind the calls is not given here. Where only a bound is given, the exact number is not on record here.

T1 sequence (P05067 whole entry): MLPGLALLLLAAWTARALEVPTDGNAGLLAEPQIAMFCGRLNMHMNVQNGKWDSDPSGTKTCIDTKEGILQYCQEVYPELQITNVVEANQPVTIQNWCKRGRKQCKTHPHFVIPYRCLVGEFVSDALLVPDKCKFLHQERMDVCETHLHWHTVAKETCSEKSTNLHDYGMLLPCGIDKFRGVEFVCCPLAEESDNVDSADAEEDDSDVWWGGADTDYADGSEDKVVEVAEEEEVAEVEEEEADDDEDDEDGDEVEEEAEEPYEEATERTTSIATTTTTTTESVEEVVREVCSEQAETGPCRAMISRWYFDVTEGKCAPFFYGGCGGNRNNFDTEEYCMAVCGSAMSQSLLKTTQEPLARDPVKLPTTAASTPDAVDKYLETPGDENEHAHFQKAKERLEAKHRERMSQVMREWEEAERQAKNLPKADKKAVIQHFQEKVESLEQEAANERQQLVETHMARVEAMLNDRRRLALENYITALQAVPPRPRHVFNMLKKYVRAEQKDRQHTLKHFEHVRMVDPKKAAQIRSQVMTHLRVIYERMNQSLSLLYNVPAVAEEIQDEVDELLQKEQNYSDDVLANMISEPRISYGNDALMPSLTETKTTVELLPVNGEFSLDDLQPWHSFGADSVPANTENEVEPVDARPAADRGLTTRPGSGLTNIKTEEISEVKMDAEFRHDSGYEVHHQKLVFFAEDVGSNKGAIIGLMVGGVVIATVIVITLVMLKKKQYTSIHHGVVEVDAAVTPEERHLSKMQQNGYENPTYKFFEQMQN

Regarding `CCN(CCCCOc1ccc(C(=O)/C=C/c2ccc(N(C)C)cc2)c(O)c1)Cc1ccccc1N(C)C`, the IC50 (as a rule, the concentration that inhibits the measured activity by half) in test [1] is 880 nM. In addition, the outcome in [2], in test [4] and in test [5] was inactive. For the same molecule, the Ki (usually a measure of affinity in units of concentration, obtained from inhibition or displacement) at Acetylcholinesterase is 500 nM. Besides, the result (in test [3]; in the test on PC-12 [9]) was Active. For the same molecule, the Activity in test [6] is 88.1%; in the test with PC-12 [7], >50 µM; in the test with PC-12 [8] it was “Dose-Dependent Effect”; with Mus musculus it was “Dose-Dependent Effect”.
